Assay results from ChEMBL document CHEMBL1155225, “Investigation of functionally liver selective glucokinase activators for the treatment of type 2 diabetes” (J Med Chem, 2009).
Converted amounts (≈) assume the structure as drawn. The source made the active and inactive calls. The rule behind the calls is not given here.

Legend:
[1] = molecular target: T1, Hexokinase-4 (Homo sapiens) (UniProt P35557); experiment: Activation of His-tagged human recombinant liver glucokinase expressed in Escherichia coli BL21 (DE3) assessed as drug level required for half-maximal activation; type: single protein
T1 sequence (whole entry): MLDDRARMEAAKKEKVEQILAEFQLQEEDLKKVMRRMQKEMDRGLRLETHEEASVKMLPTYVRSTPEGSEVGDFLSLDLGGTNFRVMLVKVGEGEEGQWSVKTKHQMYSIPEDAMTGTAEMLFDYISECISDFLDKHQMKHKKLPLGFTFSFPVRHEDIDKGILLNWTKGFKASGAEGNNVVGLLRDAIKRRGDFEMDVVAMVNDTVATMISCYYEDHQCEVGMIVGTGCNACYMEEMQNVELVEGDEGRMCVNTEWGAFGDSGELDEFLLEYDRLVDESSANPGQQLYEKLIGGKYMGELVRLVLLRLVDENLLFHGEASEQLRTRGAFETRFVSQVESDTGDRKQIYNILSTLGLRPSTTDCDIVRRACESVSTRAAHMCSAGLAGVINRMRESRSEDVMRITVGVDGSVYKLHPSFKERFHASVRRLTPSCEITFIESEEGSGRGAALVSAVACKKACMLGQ
Method in brief: (§1)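 Recombinant human liver GK (aa 17-466), His-tagged, expressed in E. coli BL21 Star (DE3), nickel affinity purified, tag cleaved (GPGSM left), then anion exchange and gel filtration to >95%.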

[2] = Metabolic stability in human liver microsomes assessed as half life; type: ADME, Microsome
Method in brief: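 Compound incubated at 1 μM with human liver microsomes plus selected cofactors (NADPH, UDPGA); clearance followed at 4 time points as % test compound remaining, giving half-life.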

Mus musculus [3] = experiment: Reduction in glucose excursion in C57BL/6 mouse at 50 mg/kg, po in microemulsion administered 30 mins before glucose challenge measured at 4 hrs postdose by oral glucose tolerance test; type: functional, organism-based; design: dose 50 mg/kg; settings: C57BL6
Method in brief: (§2)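 C57BL6 mice grouped by matched 0-h plasma glucose; compound given by oral gavage (5 mL/kg) at 50 mg/kg (or 72 mg/kg) in microemulsion (Cremophor RH40, corn oil-monodiglyceride, propylene glycol, ethanol; diluted 2:3 with water) or in water; oral glucose 1 g/kg 30 min later. Blood sampled at 0.5, 1, 2 and 4 h post-dosing for glucose (meter) and insulin; % reduction from control.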

[4] = Permeability at 5 to 10 uM at pH 4, 6.8 and 8 by PAMPA; settings: pH 4, 6.8, 8, 10 µM
[5] = Aqueous solubility in water by HPLC analysis; type: physicochemical
[6] = molecular target: T2, Hexokinase-4 (Rattus norvegicus) (UniProt P17712); experiment: Activation of glucokinase-mediated of glucose phosphorylation in Sprague-Dawley rat hepatocytes assessed as release of [3H]H2O from [2-3H]glucose at 30 uM after 3 hrs; type: cell-based; settings: Hepatocyte
T2 sequence (whole entry): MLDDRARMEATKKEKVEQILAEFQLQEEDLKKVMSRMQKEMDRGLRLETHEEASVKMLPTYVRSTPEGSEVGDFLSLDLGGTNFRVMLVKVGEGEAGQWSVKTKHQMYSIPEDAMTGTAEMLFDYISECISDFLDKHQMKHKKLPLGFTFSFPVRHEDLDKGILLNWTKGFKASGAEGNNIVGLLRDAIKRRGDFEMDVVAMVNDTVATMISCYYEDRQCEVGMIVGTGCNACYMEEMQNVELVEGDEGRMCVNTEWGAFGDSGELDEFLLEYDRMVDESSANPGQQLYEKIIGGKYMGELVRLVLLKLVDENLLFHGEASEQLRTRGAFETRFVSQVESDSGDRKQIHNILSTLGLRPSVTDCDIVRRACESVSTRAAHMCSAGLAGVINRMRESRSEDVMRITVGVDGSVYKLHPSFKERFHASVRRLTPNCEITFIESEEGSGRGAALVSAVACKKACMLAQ
Method in brief: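 Hepatocytes from overnight-fasted male Sprague-Dawley rats by collagenase perfusion, cultured 16-20 h at 37 °C, 5% CO2 in serum-free DMEM with 5 mM glucose plus dexamethasone. Preincubated 3 h at 37 °C in serum-free DMEM, 5 mM glucose, with DMSO or 30 μM compound, then 30 min with [2-3H]glucose. Medium collected into 0.1 M HCl; detritiated glucose (nmol/h per 10^6 cells) as % increase over vehicle; quadruplicate, mean ± SEM, Student's t test.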

[7] = Aqueous solubility by HPLC analysis; type: physicochemical; settings: buffer
[8] = Intrinsic solubility in neutral pH by HPLC analysis; type: physicochemical
Mus musculus [9] = experiment: Reduction in glucose excursion in C57BL/6 mouse at 50 mg/kg, po in water administered 30 mins before glucose challenge measured at 1 hr postdose by oral glucose tolerance test; type: functional, C57BL6; design: scale not given: the % may be the effect or the level left; method in brief: as §2
Mus musculus [10] = experiment: Reduction in glucose excursion in C57BL/6 mouse at 50 mg/kg, po in water administered 30 mins before glucose challenge measured at 2 hrs postdose by oral glucose tolerance test; type: functional, C57BL6; design: scale not given: the % may be the effect or the level left; method in brief: as §2
Mus musculus [11] = experiment: Reduction in glucose excursion in C57BL/6 mouse at 50 mg/kg, po in microemulsion administered 30 mins before glucose challenge measured at 0.5 hrs postdose by oral glucose tolerance test; type: functional, C57BL6; design: scale not given: the % may be the effect or the level left; method in brief: as §2
Mus musculus [12] = experiment: Reduction in glucose excursion in C57BL/6 mouse at 72 mg/kg, po in microemulsion administered 30 mins before glucose challenge measured up to 6 hrs postdose by oral glucose tolerance test; type: functional, organism-based; design: dose 72 mg/kg; settings: C57BL6
Mus musculus [13] = experiment: Increase in basal insulin release from beta cells in po dosed C57BL/6 mouse; type: functional, organism-based; settings: C57BL6
Mus musculus [14] = experiment: Increase in insulin release from beta cells in po dosed C57BL/6 mouse after glucose challenge; type: functional, organism-based; settings: C57BL6
[15] = molecular target: T1, Hexokinase-4 (Homo sapiens); experiment: Activation of His-tagged human recombinant liver glucokinase expressed in Escherichia coli BL21 (DE3) assessed as drug level required for half-maximal activation for sigmoid activation curve; method in brief: as §1

Row | Compound | Activity [1] | half-life [2] | logPm [4] | Activity [6] | further results
1 | COc1ccc2nc(NC(=O)C(CC3CCCC3)c3ccc(S(=O)(=O)N(C)Cc4ccccc4)cc3)sc2n1 (stereo not drawn) | 263 nM | 26.2 min | -5.4 | – | Activity (Mus musculus [3]): inactive
2 | CCC(=O)[N-]S(=O)(=O)c1ccc(C(CC2CCCC2)C(=O)Nc2nc3ccc(OC)nc3s2)cc1.[Na+] (stereo not drawn) | – | – | – | – | solubility [5]: 11 µg/mL
3 | COc1ccc2nc(NC(=O)C(CC3CCCC3)c3ccc(S(=O)(=O)Nc4cccnc4)cc3)sc2n1 (stereo not drawn) | 323 nM | – | – | 219% | –
4 | COc1ccc2nc(NC(=O)C(CC3CCCC3)c3ccc(S(=O)(=O)NCc4ccccc4)cc3)sc2n1 (stereo not drawn) | 726 nM | – | – | 32% | –
5 | COc1ccc2nc(NC(=O)C(CC3CCCC3)c3ccc(S(=O)(=O)Nc4ccccc4)cc3)sc2n1 (stereo not drawn) | 583 nM | – | -3.8 | – | –
6 | COc1ccc2nc(NC(=O)C(CC3CCCC3)c3ccc(S(=O)(=O)N4CCCCC4)cc3)sc2n1 (stereo not drawn) | 66 nM | 6.2 min | -5.2 | 230% | –
7 | O=C(Nc1nc2cccnc2s1)c1ccccc1 | 489 nM | – | – | 411% | –
8 | CCCC(=O)NS(=O)(=O)c1ccc(C(CC2CCCC2)C(=O)Nc2nc3ccc(OC)nc3s2)cc1 (stereo not drawn) [listing 1 of 2 here] | – | 2.2 min | -4.4 | – | –
9 | CCN(CC)S(=O)(=O)c1ccc(C(CC2CCCC2)C(=O)Nc2nc3ccc(OC)nc3s2)cc1 (stereo not drawn) | 42 nM | 5.8 min | -5.9 | 345% | –
10 | COc1ccc2nc(NC(=O)C(CC3CCCC3)c3ccc(S(=O)(=O)NCc4ccncc4)cc3)sc2n1 (stereo not drawn) | 207 nM | < 1.5 min | -4.3 | – | solubility [7]: 10 µg/mL (≈ 18.1 µM)
11 | COc1ccc2nc(NC(=O)C(CC3CCCC3)c3ccc(S(=O)(=O)N4CCOCC4)cc3)sc2n1 (stereo not drawn) | 153 nM | – | – | 281% | –
12 | COc1ccc2nc(NC(=O)C(CC3CCCC3)c3ccc(S(=O)(=O)NC4CC4)cc3)sc2n1 (stereo not drawn) | 266 nM | 19.5 min | -5.2 | – | –
13 | COc1ccc2nc(NC(=O)C(CC3CCCC3)c3ccc(S(=O)(=O)N(C)C)cc3)sc2n1 (stereo not drawn) | 295 nM | 17.8 min | -3.3 | 221% | –
14 | COc1ccc2nc(NC(=O)C(CC3CCCC3)c3ccc(S(=O)(=O)NCC(=O)O)cc3)sc2n1 (stereo not drawn) | 1860 nM | 27.2 min | -4.4 | – | solubility [8]: > 570 µg/mL; Activity (Mus musculus [9]): 26%; Activity (Mus musculus [10]): 20%
15 | COCCNS(=O)(=O)c1ccc(C(CC2CCCC2)C(=O)Nc2nc3ccc(OC)nc3s2)cc1 (stereo not drawn) | 61 nM | 15.7 min | -5 | 85% | Activity (Mus musculus [3]): inactive
16 | CCCC(=O)[N-]S(=O)(=O)c1ccc(C(CC2CCCC2)C(=O)Nc2nc3ccc(OC)nc3s2)cc1.[Na+] (stereo not drawn) | – | – | – | – | solubility [5]: 26 µg/mL
17 | COc1ccc2nc(NC(=O)C(CC3CCCC3)c3ccc(S(=O)(=O)N(C(C)C)C(C)C)cc3)sc2n1 (stereo not drawn) | 73 nM | – | – | – | –

Row | Compound | Activity [1] | half-life [2] | logPm [4] | Activity [6] | further results
18 | COc1ccc2nc(NC(=O)C(CC3CCCC3)c3ccc(S(=O)(=O)NCCN(C)C)cc3)sc2n1 (stereo not drawn) | 117 nM | 9 min | -4.8 | – | –
19 | COc1ccc2nc(NC(=O)C(CC3CCCC3)c3ccc(S(=O)(=O)N(C)Cc4ccco4)cc3)sc2n1 (stereo not drawn) | 109 nM | 5.1 min | -5.1 | 67% | –
20 | COc1ccc2nc(NC(=O)C(CC3CCCC3)c3ccc(S(N)(=O)=O)cc3)sc2n1 (stereo not drawn) | 897 nM | 23.1 min | -4.4 | – | solubility [7]: < 2 µg/mL; Activity (Mus musculus [11]): 22%
21 | COc1ccc2nc(NC(=O)C(CC3CCCC3)c3ccc(S(=O)(=O)NCCC(=O)O)cc3)sc2n1 (stereo not drawn) | 2810 nM | 22.6 min | -4.3 | – | solubility [8]: > 570 µg/mL; Activity (Mus musculus [3]): inactive
22 | CCCN(CCC)S(=O)(=O)c1ccc(C(CC2CCCC2)C(=O)Nc2nc3ccc(OC)nc3s2)cc1 (stereo not drawn) | 35 nM | – | – | – | –
23 | CCCC(=O)NS(=O)(=O)c1ccc(C(CC2CCCC2)C(=O)Nc2nc3ccc(OC)nc3s2)cc1 (stereo not drawn) [listing 2 of 2 here] | – | – | – | – | Activity (Mus musculus [3]): inactive
24 | COc1ccc2nc(NC(=O)C(CC3CCCC3)c3ccc(S(=O)(=O)N(C)Cc4nccn4C)cc3)sc2n1 (stereo not drawn) | 66 nM | < 1.5 min | -4.1 | – | –
25 | COc1ccc2nc(NC(=O)C(CC3CCCC3)c3ccc(S(=O)(=O)NCc4ccco4)cc3)sc2n1 (stereo not drawn) | 892 nM | 290 min | -4.9 | 14% | Activity (Mus musculus [3]): inactive
26 | COc1ccc2nc(NC(=O)C(CC3CCCC3)c3ccc(S(=O)(=O)NCc4ccccn4)cc3)sc2n1 (stereo not drawn) | 180 nM | – | – | – | solubility [7]: 10 µg/mL (≈ 18.1 µM)
27 | COc1ccc2nc(NC(=O)C(CC3CCCC3)c3ccc(S(=O)(=O)N(C)CCO)cc3)sc2n1 (stereo not drawn) | 147 nM | 10 min | -4.4 | – | –
28 | COc1ccc2nc(NC(=O)C(CC3CCCC3)c3ccc(S(=O)(=O)N4CCN(C)CC4)cc3)sc2n1 (stereo not drawn) | 39 nM | 9.1 min | -3.9 | 498% | solubility [7]: 50 µg/mL (≈ 92 µM); Activity (Mus musculus [12]): Active; Activity (Mus musculus [13]): inactive; Activity (Mus musculus [14]): inactive; Activity [15]: 11 mM
29 | COc1ccc2nc(NC(=O)C(CC3CCCC3)c3ccc(S(=O)(=O)NCc4cccs4)cc3)sc2n1 (stereo not drawn) | 1450 nM | 25.3 min | -5.1 | – | –
30 | COc1ccc2nc(NC(=O)C(CC3CCCC3)c3ccc(S(=O)(=O)NC4CCOCC4)cc3)sc2n1 (stereo not drawn) | 305 nM | 13.1 min | -4.5 | – | –
31 | COc1ccc2nc(NC(=O)C(CC3CCCC3)c3ccc(S(=O)(=O)NCc4cccnc4)cc3)sc2n1 (stereo not drawn) | 377 nM | < 1.5 min | -4.6 | 281% | Activity (Mus musculus [3]): inactive
32 | CCCCN(CCCC)S(=O)(=O)c1ccc(C(CC2CCCC2)C(=O)Nc2nc3ccc(OC)nc3s2)cc1 (stereo not drawn) | 181 nM | – | – | – | –
33 | CCC(=O)NS(=O)(=O)c1ccc(C(CC2CCCC2)C(=O)Nc2nc3ccc(OC)nc3s2)cc1 (stereo not drawn) | – | 4.8 min | -4.1 | – | –
34 | COc1ccc2nc(NC(=O)C(CC3CCCC3)c3ccc(S(=O)(=O)NC4CCCCC4)cc3)sc2n1 (stereo not drawn) | 302 nM | 4.8 min | -7 | 78% | –
